# Activity calls are given as the source filed them.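 The calls were made as follows, unless noted: active = viability at or below 30% in both replicate assays; inconclusive = viability at or below 30% in just one of the two assays; inactive = the rest.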
# How the values were obtained:
# [1] = reducers of endogenous Her2 protein level, primary screen, SKBR3 breast tumor cells, AlphaScreen, ATP viability (AID 461;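 active = Her2 level under about 52% in both replicate screens, with viability over 70% of control, limit read from the data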;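 as to Her2 level: lower value means less Her2 protein in the cells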;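 as to viability: percent of carrier control wells set as 100% viability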); details: 18-24 h, measured here: SKBR3 viability, ATP luminescence, at 10 µM
# [2] = biological target: Receptor tyrosine-protein kinase erbB-2 (Homo sapiens) (UniProt P04626); assay: as above; details: 18-24 h, at 10 µM, stronger effect = lower value
# [3] = SK-BR-3 cell growth inhibitors, pilot screen, 24 h, human (AID 572;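 active = viability at or below 10% of carrier control in both of two separate runs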;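 also: compound exposure lasted between 18 and 24 h rather than exactly 24 h; 100% = carrier-treated control wells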); details: SK-BR-3 viability, CellTiter-Glo luminescence, at 10 µM, stronger effect = lower value
# [4] = HUVEC growth inhibition – cell-based, human, primary screen (AID 575); details: HUVEC proliferation, CellTiter-Glo luminescence, 72 h; at 10 µM; stronger effect = lower value;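 also: 100% = median of untreated cell wells with 0.1% DMSO on each plate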
# How it was run: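 Assay system: primary human umbilical vein endothelial cells / Buffer or medium: endothelial basal medium with 2% FBS plus growth supplements / Compound dosing: one dose, 10 µM final, 0.1% DMSO / Timing: 72 h treatment at 37 °C / Signal: CTG luminescence / Benchmarks: 32 DMSO-only cell-control wells (high), 32 MePR drug-control wells (low) per plate / Plate: collagen-coated 384-well format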
# [5] = growth inhibitors of H69AR lung tumor, primary screen, human, duplicate replicates (AID 580;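 active = viability at or under a set limit in both replicates, limit being median viability minus 3 SD, cut at about 48% in these data, passing the limit was not always enough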;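 also: 100% = mean luminescence of untreated wells and 0% = no signal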); details: H69AR lung tumor cells viability, ATP luminescence, 72 h; at 10 µM; stronger effect = lower value
# [6] = reversal of MRP1-mediated doxorubicin resistance, pilot screen, H69AR cells, doxorubicin co-treatment (AID 601;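 active = viability loss from added drug above about 55%, and viability with drug at most 40%, in both replicates, limit read from the data, passing the limit was not always enough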); details: CellTiter-Glo, 72 h, at 10 µM; for differential viability (reversal): stronger effect = higher value
# [7] = 384-well plate pilot, post-Golgi transport modulator project, inhibition of yeast transport mutant growth (AID 636; in the data active = inhibition above about 31%); details: absorbance 615 nm, about 18 h, stronger effect = higher value
# [8] = growth suppression of yeast trafficking mutant, preliminary HTS, modulators of trafficking downstream of Golgi apparatus project, 1536-format plate, OD 615 nm (AID 637; in the data active = inhibition above about 30%); details: yeast transport mutant growth, absorbance 615 nm, 18 h; stronger effect = higher value
# [9] = H69AR cells + 2 uM doxorubicin, measured here: viability with 2 uM doxorubicin, stronger effect = lower value
# [10] = H69AR cells, compound alone cytotoxicity
# Sequence of Receptor tyrosine-protein kinase erbB-2 (Homo sapiens) (P04626 whole entry, looked up): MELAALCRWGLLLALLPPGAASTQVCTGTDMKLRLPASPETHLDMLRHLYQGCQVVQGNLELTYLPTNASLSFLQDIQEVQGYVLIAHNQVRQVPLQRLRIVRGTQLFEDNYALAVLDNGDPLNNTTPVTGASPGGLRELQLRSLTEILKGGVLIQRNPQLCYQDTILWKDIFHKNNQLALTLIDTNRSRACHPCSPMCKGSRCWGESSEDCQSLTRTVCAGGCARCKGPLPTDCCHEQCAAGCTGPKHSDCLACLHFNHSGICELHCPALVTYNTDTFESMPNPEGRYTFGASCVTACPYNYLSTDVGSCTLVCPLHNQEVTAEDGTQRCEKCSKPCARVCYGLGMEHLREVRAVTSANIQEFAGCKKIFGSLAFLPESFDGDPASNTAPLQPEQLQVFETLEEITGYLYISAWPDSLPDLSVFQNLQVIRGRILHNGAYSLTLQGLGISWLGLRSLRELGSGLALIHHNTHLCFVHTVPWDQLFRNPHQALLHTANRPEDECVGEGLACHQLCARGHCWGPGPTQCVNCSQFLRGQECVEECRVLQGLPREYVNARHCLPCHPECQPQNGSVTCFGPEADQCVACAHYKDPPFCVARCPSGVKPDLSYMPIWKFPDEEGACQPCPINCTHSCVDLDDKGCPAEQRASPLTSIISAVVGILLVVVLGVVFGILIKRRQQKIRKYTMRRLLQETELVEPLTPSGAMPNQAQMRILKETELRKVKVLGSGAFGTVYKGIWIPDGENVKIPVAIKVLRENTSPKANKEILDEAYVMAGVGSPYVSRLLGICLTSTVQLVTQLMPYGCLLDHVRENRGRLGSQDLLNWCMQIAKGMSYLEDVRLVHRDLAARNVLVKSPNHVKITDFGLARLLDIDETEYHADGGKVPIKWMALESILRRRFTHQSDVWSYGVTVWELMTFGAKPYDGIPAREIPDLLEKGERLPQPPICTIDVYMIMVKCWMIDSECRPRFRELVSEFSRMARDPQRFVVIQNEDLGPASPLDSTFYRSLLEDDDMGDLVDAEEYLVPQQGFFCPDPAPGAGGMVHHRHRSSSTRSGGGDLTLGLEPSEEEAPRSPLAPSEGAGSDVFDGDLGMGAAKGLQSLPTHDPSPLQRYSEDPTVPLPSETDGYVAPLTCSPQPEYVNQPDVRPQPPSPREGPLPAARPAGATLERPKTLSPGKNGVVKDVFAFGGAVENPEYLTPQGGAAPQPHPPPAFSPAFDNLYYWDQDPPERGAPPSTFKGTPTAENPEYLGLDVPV
Structure (SMILES),viability [1],Her2 level [2],viability [3],viability [4],viability [5],differential viability (reversal) ([6]; H69AR cells + 2 uM doxorubicin),"viability [6, 9]","viability [6, 10]",inhibition [7],inhibition [8]
C/C(=N\O)C(=O)NCc1ccccn1,102%,134% (inactive),102% (inactive),85.3% (inactive),92.2% (inactive),-4.16% (inactive),96.4%,92.2%,4.61% (inactive),11.2% (inactive)
O=C(Nc1ccc2c(c1)OCO2)c1cc2ncc(Br)cn2n1,101%,104% (inactive),101% (inactive),84.8% (inactive),86.8% (inactive),-17.3% (inactive),104%,86.8%,-4.67% (inactive),-0.16% (inactive)
O=C(Nc1cccc2ccccc12)N1CCOCC1,119%,103% (inactive),119% (inactive),85.9% (inactive),90.5% (inactive),-8.41% (inactive),98.9%,90.5%,-2.95% (inactive),11.3% (inactive)
O=C(CSc1nnc(Cc2cccs2)n1Cc1ccco1)Nc1cccc(Cl)c1,82.5%,64% (inactive),82.5% (inactive),73.4% (inactive),87% (inactive),-8.62% (inactive),95.6%,87%,-3.38% (inactive),-7.5% (inactive)
O=C1NC(Nc2ccccn2)(C(F)(F)F)C(=O)N1c1ccc(F)cc1 (stereo not given),102%,89% (inactive),102% (inactive),107% (inactive),103% (inactive),-0.015% (inactive),103%,103%,-5.47% (inactive),1.64% (inactive)
COc1ccc(C2c3sc(=O)[nH]c3SC3C4CCC(C4)C23)cc1 (stereo not given),99.5%,94.5% (inactive),99.5% (inactive),80.1% (inactive),89.7% (inactive),1.93% (inactive),87.7%,89.7%,6.4% (inactive),5.97% (inactive)
CCN(CC)CCNC(=O)CCn1c(=S)[nH]c2cc3c(cc2c1=O)OCO3,79%,89.5% (inactive),79% (inactive),89.8% (inactive),90.1% (inactive),0.295% (inactive),89.8%,90.1%,-4.59% (inactive),-2.3% (inactive)
COc1cccc(-c2csc3nnc(SCC(=O)c4ccc(NC(C)=O)cc4)n23)c1,108%,106% (inactive),108% (inactive),92% (inactive),90% (inactive),-9.79% (inactive),99.8%,90%,-4.42% (inactive),-0.66% (inactive)
COc1ccc(Cn2nnnc2C(c2cccs2)N2CCOCC2)cc1 (stereo not given),105%,123% (inactive),105% (inactive),90.9% (inactive),109% (inactive),-1.24% (inactive),111%,109%,3.16% (inactive),5.33% (inactive)
Cc1cc(Nc2ccc(N3CCC(C)CC3)cc2)n2ncnc2n1,100%,110% (inactive),100% (inactive),101% (inactive),77.6% (inactive),-1.35% (inactive),79%,77.6%,5.62% (inactive),3.02% (inactive)
CCN(CC)C(=O)c1sc(NC(=O)c2ccco2)c(C#N)c1C,99.5%,103% (inactive),99.5% (inactive),88% (inactive),79.3% (inactive),-7.3% (inactive),86.6%,79.3%,-4.74% (inactive),-7.26% (inactive)
Cc1c(C(=O)O)oc2ccc(S(=O)(=O)NCCC3=CCCCC3)cc12,100%,98.5% (inactive),100% (inactive),95.9% (inactive),101% (inactive),6.48% (inactive),94.3%,101%,-3.16% (inactive),-9.52% (inactive)
COc1cccc(OCc2nc3c4cnn(-c5ccccc5)c4ncn3n2)c1,97.5%,99.5% (inactive),97.5% (inactive),80.1% (inactive),67.8% (inactive),-20.5% (inactive),88.3%,67.8%,-2.24% (inactive),3.44% (inactive)
CCS(=O)(=O)N1CCCC(C(=O)NCc2cccc(OC)c2)C1 (stereo not given),106%,108% (inactive),106% (inactive),98.1% (inactive),96.6% (inactive),-4.98% (inactive),102%,96.6%,-5.2% (inactive),5.41% (inactive)
Cc1occc1C(=O)Nc1ccccc1NC(=O)c1ccoc1C,96.5%,101% (inactive),96.5% (inactive),90.9% (inactive),100% (inactive),8.43% (inactive),92%,100%,-4.67% (inactive),0.48% (inactive)
Cc1sc(NC(=O)CSc2nc(N)n(CC(=O)c3ccccc3)n2)c(C#N)c1C,103%,106% (inactive),103% (inactive),103% (inactive),90.4% (inactive),-0.79% (inactive),91.2%,90.4%,-3.65% (inactive),-6.83% (inactive)
CCN(CC)CCCNS(=O)(=O)c1ccc(OC)cc1,114%,89% (inactive),114% (inactive),103% (inactive),90.3% (inactive),-8.58% (inactive),98.9%,90.3%,-5.32% (inactive),-2.3% (inactive)
Cc1ccc(C)c(S(=O)(=O)NCc2cccnc2)c1,92%,87.5% (inactive),92% (inactive),108% (inactive),92.8% (inactive),1.22% (inactive),91.5%,92.8%,-5.33% (inactive),-6.19% (inactive)
Cn1c2ccccc2c2ncn(CCCN3CCOCC3)c(=O)c21,89%,93% (inactive),89% (inactive),101% (inactive),94.6% (inactive),1.77% (inactive),92.9%,94.6%,-7.6% (inactive),-7.94% (inactive)
CC1Cc2ccccc2N1C(=O)CSc1nnc2n1C(C)(C)Cc1ccccc1-2 (stereo not given),79%,105% (inactive),79% (inactive),71.8% (inactive),82.4% (inactive),-7.96% (inactive),90.4%,82.4%,-6.4% (inactive),-7.3% (inactive)
COc1ccc(C2=NO[C@@H]3C(=O)N(c4cccc(C)c4C)C(=O)[C@H]23)cc1OC,104%,106% (inactive),104% (inactive),97.7% (inactive),91.5% (inactive),-7.95% (inactive),99.5%,91.5%,4.29% (inactive),-3.49% (inactive)
O=C(OCc1nnc(-c2ccccc2)o1)C1=COCCO1,100%,94% (inactive),100% (inactive),101% (inactive),92.1% (inactive),-0.965% (inactive),93%,92.1%,-8.67% (inactive),-1.97% (inactive)
CC(C)(C)NC(=O)COC(=O)c1ccc(O)cc1,100%,104% (inactive),100% (inactive),103% (inactive),98.9% (inactive),-3.93% (inactive),103%,98.9%,-2.99% (inactive),-1.27% (inactive)
CC1(C)Cc2noc(N)c2C(C)(C)N1O,121%,91% (inactive),121% (inactive),89.5% (inactive),95.6% (inactive),14.8% (inactive),80.8%,95.6%,-4.61% (inactive),2.7% (inactive)
C=CCOC(=O)CCC(=O)Nc1cc(OC)nc(OC)n1,112%,112% (inactive),112% (inactive),92.1% (inactive),90.8% (inactive),0.705% (inactive),90.1%,90.8%,-3.07% (inactive),8.73% (inactive)
Cn1c(CNc2nc(-c3ccccc3)cs2)nnc1SCC(=O)N1CCc2ccccc21,96.5%,97.5% (inactive),96.5% (inactive),81.8% (inactive),93.3% (inactive),9.91% (inactive),83.4%,93.3%,-1.62% (inactive),7.14% (inactive)
Cc1cc2ncn(N)c2cc1C,99.5%,84% (inactive),99.5% (inactive),101% (inactive),98.8% (inactive),0.485% (inactive),98.3%,98.8%,-7.7% (inactive),1.83% (inactive)
O=C1c2ccccc2CN1CCNS(=O)(=O)c1ccc(Cl)cc1,104%,92.5% (inactive),104% (inactive),98% (inactive),88% (inactive),3.27% (inactive),84.8%,88%,-7.87% (inactive),-0.63% (inactive)
CCN1C(=O)OC2(CCCCC2)C1(C)O (stereo not given),107%,93.5% (inactive),107% (inactive),101% (inactive),105% (inactive),11.4% (inactive),94.1%,105%,0.13% (inactive),-7.27% (inactive)
